The record followed here is ChEMBL document CHEMBL3739352, “Anticonvulsant activity, crystal structures, and preliminary safety evaluation of N-trans-cinnamoyl derivatives of selected (un)modified aminoalkanols” (Eur J Med Chem, 2016).

Calls of active or inactive are those of the source. The calls are words filed in the database; no cut-off is given here.

The test system of data set [1] is Mus musculus. Put plainly: Neurotoxicity in albino Carworth Farms No.1 mouse at 100 mg/kg, ip after 4 hrs by rotarod test. It counts as toxicity, organism-based. The settings on record: in vivo. In outline:
(§1)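 Mice (albino Carworth Farms No.1) were dosed i.p. at 30, 100 or 300 mg/kg in 0.5% methylcellulose. They were tested 0.5 and 4 h later on a 1-inch knurled rod rotating at 6 rpm. Neurotoxicity was scored if a mouse could not stay on the rod for at least 1 min in each of three trials. Results are given as animals toxic/animals tested, with deaths noted.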
For orientation: The rotarod test checks motor coordination on a turning rod.

Data set [2] concerns Mus musculus. Put plainly: Anticonvulsant activity in albino Carworth Farms No.1 mouse assessed as protection against subcutaneous dosed pentetrazol-induced seizures at 100 mg/kg, ip after 0.5 hrs. It counts as functional, organism-based. Put shortly: (§2)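 Mouse i.p. screen in Carworth Farms No.1 albino mice at 30, 100 or 300 mg/kg in 0.5% methylcellulose. Testing was at 0.5 and 4 h after injection, by maximal electroshock or by subcutaneous pentetrazol challenge. Scoring was number protected / number used.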

In data set [3] the test system is Mus musculus. In words: Neurotoxicity in albino Carworth Farms No.1 mouse at 30 mg/kg, ip after 0.5 hrs by rotarod test. It counts as toxicity, organism-based. The settings on record: in vivo. In outline: as §1
The subject of data set [4] is Mus musculus. Put plainly: Anticonvulsant activity in albino Carworth Farms No.1 mouse assessed as protection against subcutaneous dosed pentetrazol-induced seizures at 30 mg/kg, ip after 0.5 hrs. Format: functional, organism-based. In outline: as §2
In data set [5] the test system is Mus musculus. In words: Anticonvulsant activity in albino Carworth Farms No.1 mouse assessed as protection against maximal electroshock-induced seizures at 100 mg/kg, ip after 4 hrs. It counts as functional, organism-based. In outline: as §2
(In general: The maximal electroshock test induces tonic seizures with an electrical stimulus.)

Data set [6] concerns Mus musculus. Put plainly: Anticonvulsant activity in albino Carworth Farms No.1 mouse assessed as protection against maximal electroshock-induced seizures at 300 mg/kg, ip after 0.5 hrs. Format: functional, organism-based. Put shortly: as §2
Data set [7] concerns Mus musculus. In words: Anticonvulsant activity in albino Carworth Farms No.1 mouse assessed as protection against subcutaneous dosed pentetrazol-induced seizures at 100 mg/kg, ip after 4 hrs. It counts as functional, organism-based. In outline:
as §2

Data set [8] has as its system Mus musculus. In words: Anticonvulsant activity in albino Carworth Farms No.1 mouse assessed as protection against subcutaneous dosed pentetrazol-induced seizures at 30 mg/kg, ip after 4 hrs. Format: functional, organism-based. In outline: as §2
Data set [9] concerns Mus musculus. Put plainly: Neurotoxicity in albino Carworth Farms No.1 mouse at 300 mg/kg, ip after 0.5 hrs by rotarod test. Conditions: in vivo. It counts as toxicity, organism-based. Put shortly: as §1
Data set [10] is described as follows: Lipophilicity of the compound using 75% methanol in water at 1 mg/ml by RT-TLC analysis. Format: physicochemical. Conditions: buffer. In outline:
(§3)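 Reversed-phase TLC with a methanol–water mobile phase at the stated methanol content (v/v). Compounds were spotted from 1 mg/mL methanol solutions after 1 h chamber saturation and located under UV light. Rf was measured and RM = log(1/Rf − 1) calculated.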

Data set [11] concerns Mus musculus. In words: Anticonvulsant activity in albino Carworth Farms No.1 mouse assessed as protection against maximal electroshock-induced seizures at 300 mg/kg, ip after 4 hrs. It counts as functional, organism-based. Put shortly: as §2
The nature of data set [12]: Lipophilicity of the compound using 85% methanol in water at 1 mg/ml by RT-TLC analysis. It counts as physicochemical. The settings on record: buffer. In outline:
as §3

In data set [13] the test system is Mus musculus. Put plainly: Neurotoxicity in albino Carworth Farms No.1 mouse at 100 mg/kg, ip after 0.5 hrs by rotarod test. Format: toxicity, organism-based. Conditions: in vivo. Put shortly:
as §1

The subject of data set [14] is Mus musculus. In words: Neurotoxicity in albino Carworth Farms No.1 mouse at 300 mg/kg, ip after 4 hrs by rotarod test. Format: toxicity, organism-based. The settings on record: in vivo. In outline: as §1
Data set [15] can be described thus: Lipophilicity of the compound using 95% methanol in water at 1 mg/ml by RT-TLC analysis. It counts as physicochemical. The settings on record: buffer. In outline:
as §3

Data set [16] can be described thus: Lipophilicity of the compound using 90% methanol in water at 1 mg/ml by RT-TLC analysis. Format: physicochemical. The settings on record: buffer. Put shortly:
as §3

Data set [17] relates to Mus musculus. In words: Anticonvulsant activity in albino Carworth Farms No.1 mouse assessed as protection against subcutaneous dosed pentetrazol-induced seizures at 300 mg/kg, ip after 4 hrs. Format: functional, organism-based. In outline: as §2
The test system of data set [18] is Mus musculus. In words: Neurotoxicity in albino Carworth Farms No.1 mouse at 30 mg/kg, ip after 4 hrs by rotarod test. Format: toxicity, organism-based. The settings on record: in vivo. In outline: as §1
Data set [19] can be described thus: Lipophilicity of the compound at 1 mg/ml by RT-TLC analysis relative to 0% methanol. It counts as physicochemical. The settings on record: methanol/water. Put shortly:
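Reversed-phase TLC used methanol–water mobile phases of 95–65% methanol. Compounds were applied from 1 mg/mL methanol solutions after 1 h chamber saturation, with UV detection. RM = log(1/Rf − 1) was calculated at each methanol level and extrapolated linearly (RM = RM0 + bC) to 0% methanol to give RM0.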

Data set [20] relates to Mus musculus. In words: Anticonvulsant activity in albino Carworth Farms No.1 mouse assessed as protection against maximal electroshock-induced seizures at 100 mg/kg, ip after 0.5 hrs. It counts as functional, organism-based. Put shortly: as §2
The test system of data set [21] is Mus musculus. In words: Anticonvulsant activity in albino Carworth Farms No.1 mouse assessed as protection against maximal electroshock-induced seizures at 30 mg/kg, ip after 4 hrs. Format: functional, organism-based. In outline: as §2
In data set [22] the test system is Mus musculus. Put plainly: Anticonvulsant activity in albino Carworth Farms No.1 mouse assessed as protection against maximal electroshock-induced seizures at 30 mg/kg, ip after 0.5 hrs. Format: functional, organism-based. In outline: as §2
Data set [23] deals with Mus musculus. Put plainly: Anticonvulsant activity in albino Carworth Farms No.1 mouse assessed as protection against subcutaneous dosed pentetrazol-induced seizures at 300 mg/kg, ip after 0.5 hrs. Format: functional, organism-based. Put shortly: as §2
The nature of data set [24]: Lipophilicity of the compound using 65% methanol in water at 1 mg/ml by RT-TLC analysis. It counts as physicochemical. The settings on record: buffer. Put shortly: as §3

With `CC(=O)CNC(=O)/C=C/c1ccccc1`, the Activity entry with Mus musculus [1], in the data set on Mus musculus [3], in the data set with Mus musculus [9], with Mus musculus [13], with Mus musculus [14] and in the data set with Mus musculus [18] was “Non-toxic” in each case. The result in the data set with Mus musculus [2], in the data set on Mus musculus [4], with Mus musculus [5], in the data set on Mus musculus [7], with Mus musculus [8] and in the data set with Mus musculus [11] was inactive. In addition, the result in the data set on Mus musculus [17], in the data set on Mus musculus [20], in the data set on Mus musculus [21], in the data set with Mus musculus [22] and with Mus musculus [23] was inactive. Moreover, the outcome in the data set with Mus musculus [6] was Active. The Rm in data set [10] is -0.21; in [12], -0.33; in data set [15] it was -0.63; in [16], -0.52; in [19], 1.478; in data set [24] it was 0.05.
In the case of `CC(C)(CO)NC(=O)/C=C/c1ccccc1`, the Activity entry in the data set on Mus musculus [1], in the data set with Mus musculus [3], in the data set on Mus musculus [9], with Mus musculus [13], in the data set with Mus musculus [14] and with Mus musculus [18] was “Non-toxic” throughout. For the same compound, the outcome in the data set with Mus musculus [2], with Mus musculus [4], in the data set on Mus musculus [5], in the data set with Mus musculus [7], in the data set with Mus musculus [8] and in the data set on Mus musculus [11] was inactive. The outcome in the data set with Mus musculus [17], in the data set on Mus musculus [20], in the data set on Mus musculus [21] and with Mus musculus [22] was inactive. Besides, the outcome in the data set on Mus musculus [6] and in the data set with Mus musculus [23] was Active. In addition, the Rm is listed as -0.14 in data set [10]; -0.25 in [12]; -0.63 in data set [15]; -0.5 in data set [16]; 2.151 in data set [19]; 0.29 in data set [24].
Regarding `COC(=O)C(NC(=O)/C=C/c1ccccc1)C(C)C` (racemic), the Activity result in the data set on Mus musculus [1], in the data set with Mus musculus [3], in the data set on Mus musculus [9], with Mus musculus [13], in the data set with Mus musculus [14] and with Mus musculus [18] was “Non-toxic” in each case. For the same compound, the result in the data set with Mus musculus [2], in the data set on Mus musculus [4], with Mus musculus [5], with Mus musculus [7], in the data set with Mus musculus [8] and in the data set with Mus musculus [11] was inactive. In addition, the result in the data set with Mus musculus [17], in the data set with Mus musculus [20], with Mus musculus [21], in the data set on Mus musculus [22] and with Mus musculus [23] was inactive. Moreover, the outcome in the data set on Mus musculus [6] was Active. Moreover, the Rm in data set [10] is given as 0.05; in [12], -0.03; in data set [15] it was -0.52; in data set [16], -0.31; in [19] it was 2.742; in [24], 0.58.
On to `CCC(COC(C)=O)NC(=O)/C=C/c1ccccc1` (configuration not stated), for which the outcome in the data set on Mus musculus [2], in the data set with Mus musculus [4], with Mus musculus [5], in the data set on Mus musculus [6], in the data set on Mus musculus [7] and in the data set with Mus musculus [8] was inactive. The outcome in the data set with Mus musculus [11], in the data set on Mus musculus [17], in the data set with Mus musculus [20], in the data set with Mus musculus [21], in the data set with Mus musculus [22] and with Mus musculus [23] was inactive. For the same compound, the Activity entry in the data set with Mus musculus [3], in the data set with Mus musculus [9] and with Mus musculus [13] was “Non-toxic” throughout. Besides, the Rm in [10] is -0.05; in data set [12], -0.14; in [15], -0.58; in [16], -0.43; in data set [19], 2.118; in [24], 0.29.
For `O=C(/C=C/c1ccccc1)NCCCCCO`, the Activity result with Mus musculus [1], with Mus musculus [3], in the data set on Mus musculus [9], in the data set with Mus musculus [13], in the data set on Mus musculus [14] and in the data set with Mus musculus [18] was “Non-toxic” throughout. In addition, the outcome in the data set with Mus musculus [2], in the data set with Mus musculus [4], in the data set on Mus musculus [5], with Mus musculus [6], in the data set on Mus musculus [7] and in the data set on Mus musculus [8] was inactive. The result in the data set on Mus musculus [11], in the data set on Mus musculus [17], in the data set with Mus musculus [20], in the data set on Mus musculus [21], in the data set on Mus musculus [22] and in the data set with Mus musculus [23] was inactive. For the same compound, the Rm in data set [10] is on record as -0.18; in [12] it was -0.27; in data set [15] it was -0.69; in data set [16] it was -0.52; in data set [19], 1.983; in data set [24], 0.19.
